Calls of active or inactive are those of the source. No cut-off for these calls is given here.
How the values were obtained:
[1] = molecular target: T1, DNA repair protein RAD51 homolog 1 (Homo sapiens, UniProt Q06609); assay: Inhibition of Escherichia coli BL21(DE3) expressing human N-terminal 6-histidine/Avi-tagged RAD51 binding to 5'-Alexa488-oligo-dT45 ssDNA preincubated for 40 mins followed by substrate addition measured after 40 mins by fluorescence polarization based microplate method
T1 sequence (Q06609 whole entry): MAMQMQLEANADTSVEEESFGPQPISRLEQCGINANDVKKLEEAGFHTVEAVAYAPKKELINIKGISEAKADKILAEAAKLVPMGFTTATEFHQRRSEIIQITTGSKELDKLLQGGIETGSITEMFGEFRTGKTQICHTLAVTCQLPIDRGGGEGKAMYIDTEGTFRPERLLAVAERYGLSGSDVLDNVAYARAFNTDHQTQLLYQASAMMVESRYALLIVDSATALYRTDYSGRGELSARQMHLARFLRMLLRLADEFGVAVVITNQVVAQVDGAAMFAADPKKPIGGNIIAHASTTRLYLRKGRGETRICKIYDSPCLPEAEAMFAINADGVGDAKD
How it was run: (§1)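 Human RAD51 preincubated with compound in DMSO at 37 °C for 40 min, then 5'-Alexa488-oligo-dT45 added and incubated another 40 min at 37 °C. Buffer: 20 mM HEPES pH 7.5, 2 mM ATP, 10 mM MgCl2, 0.1 mM TCEP. IC50 from least-squares dose–response fits with standard error.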

[2] = molecular target: T1, DNA repair protein RAD51 homolog 1; assay: Inhibition of human N-terminal 6-histidine/Avi-tagged recombinant RAD51 expressed in Escherichia coli BL21(DE3) assessed as D-loop formation using 5'-32P-labeled 90-mer ssDNA as substrate preincubated for 10 mins followed by substrate addition with subsequent incubation with substrate for 5 mins measured after 20 mins in presence of supercoiled pRS306 dsDNA by agarose gel electrophoresis
[3] = molecular target: T2, DNA repair protein RAD51 homolog 1 (Homo sapiens) (UniProt Q06609); conditions: 5 to 100 uM
T2 sequence (whole entry): T1 sequence (Q06609 whole entry)

HEK293 [4] = assay: Induction of single strand annealing activity in human HEK293-SA-GFP cells transfected with pCBASce expressing I-Sce-I up to 40 uM at 24 hrs post transfection by 7-aminoactinomycin D staining based flow cytometry; assay type: functional, cell-based
How it was run: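 293-DR-GFP (HR) or 293-SA-GFP (SSA) reporter cells electroporated (325 V, 975 µF) with 37.5 µg/mL I-SceI plasmid pCBASce or empty pCAGGS control. Seeded in complete DMEM + 0.5% DMSO with compound added at transfection, grown out 24 h. Cells resuspended with 1 µg/mL 7-AAD for flow cytometry, dead/apoptotic cells gated out, GFP-positive fraction scored among live cells.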

[5] = molecular target: T1, DNA repair protein RAD51 homolog 1; assay: Inhibition of IR-induced RAD51 accumulation in HEK293-DR-GFP cells subnuclear foci at 20 uM after 8 hrs by fluorescence microscopy; assay type: cell-based
How it was run: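 293-DR-GFP cells grown on coverslips for 2 days, X-irradiated at 1.5 Gy/min, fixed after 0, 2, 4 or 8 h outgrowth. Paraformaldehyde fixation and Triton permeabilization. Stained with rabbit anti-RAD51 plus anti-RPA or anti-γH2AX, DAPI counterstain. At least 100 nuclei scored per condition.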

HEK293 [6] = assay: Effect on RAD51 levels in cytosol of HEK293-DR-GFP cells at 20 uM after 8 hrs by Western blot analysis; assay type: ADME, cell-based; conditions: human
How it was run: (§2)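 Subconfluent 293-DR-GFP cells grown with compound for the indicated time. Fractionated at 4 °C: hypotonic buffer on ice 15 min (cytosol); pellet in hypotonic buffer + 0.5 M NaCl 15 min (soluble nuclear); RIPA extraction three times 5 min, insoluble pellet kept (chromatin). Fractions run on 10% SDS-PAGE, blotted to PVDF, probed with rabbit anti-RAD51 (1:2000) or anti-PCNA (1:1000), read by ECL.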

HEK293 [7] = assay: Effect on RAD51 levels in soluble nuclear fraction of HEK293-DR-GFP cells at 20 uM after 8 hrs by Western blot analysis; assay type: ADME, cell-based; conditions: human, hek293, 8 h; how it was run: as §2
HEK293 [8] = assay: Effect on RAD51 levels in chromatin fraction of HEK293-DR-GFP cells at 20 uM after 8 hrs by Western blot analysis; assay type: cell-based; conditions: human, hek293, 8 h; how it was run: as §2
[9] = molecular target: T1, DNA repair protein RAD51 homolog 1; assay: Effect on stabilization of Escherichia coli BL21(DE3) expressing human N-terminal 6-histidine/Avi-tagged RAD51-circular pRS306 virion ssDNA nucleoprotein filament at 100 uM after 40 mins in presence of NaCl by SYBR gold staining based agarose gel electrophoresis; assay type: ADME
Saccharomyces cerevisiae [10] = assay: (§3) Inhibition of Saccharomyces cerevisiae RAD51 D-loop activity using 5'-32P-labeled 90-mer ssDNA as substrate up to 100 uM preincubated for 10 mins followed by substrate addition with subsequent incubation with substrate for 5 mins measured after 20 mins in presence of supercoiled pRS306 dsDNA by agarose gel electrophoresis
How it was run: (§4)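 Yeast Rad51 (1 µM) with Rad52 (2 µM), or E. coli RecA (0.4 µM), preincubated with compound at 37 °C for 10 min. 32P 90-mer ssDNA added with 1 mM MgCl2 for 5 min, then supercoiled pRS306 with MgCl2 raised to 10 mM for 20 min. dsDNA step in 20 mM HEPES pH 7.5, 2 mM ATP, 10 nM ssDNA, 4.5 nM dsDNA. Read by agarose gel and phosphorimaging.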

Saccharomyces cerevisiae [11] = assay: as §3, with “RAD52” for “RAD51”; how it was run: as §4
Escherichia coli = assay: as §3, with “Escherichia coli RecA” for “Saccharomyces cerevisiae RAD51”; how it was run: as §4
U2OS = assay: Cytotoxicity against human U2OS cells assessed as cell survival treated with ionizing radiation followed by compound addition after 7 to 11 days by crystal violet staining based colony counting method; assay type: functional
How it was run: (§5)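 Cells grown to subconfluence, X-irradiated at 1.5 Gy/min, trypsinized and seeded at 1000–1500 cells/well in complete medium with 0.5% DMSO plus compound at the indicated dose, kept through outgrowth. Incubated 7–11 days until colonies of ≥50 cells. Stained ≥30 min at room temperature in 6% glutaraldehyde + 0.5% crystal violet, then counted automatically. PC-3 grown in DMEM:F12 (1:1) with 10% FCS.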

PC-3 = assay: Cytotoxicity against human PC3 cells assessed as cell survival treated with ionizing radiation followed by compound addition after 7 to 11 days by crystal violet staining based colony counting method; assay type: functional; how it was run: as §5
MCF7 = assay: Cytotoxicity against human MCF7 cells assessed as cell survival treated with ionizing radiation followed by compound addition after 7 to 11 days by crystal violet staining based colony counting method; assay type: functional; how it was run: as §5
[12] = molecular target: T1, DNA repair protein RAD51 homolog 1; assay: Effect on stabilization of Escherichia coli BL21(DE3) expressing human N-terminal 6-histidine/Avi-tagged RAD51-circular pRS306 virion ssDNA nucleoprotein filament at 30 uM after 40 mins in presence of NaCl by SYBR gold staining based agarose gel electrophoresis; assay type: ADME
[13] = molecular target: T2, DNA repair protein RAD51 homolog 1 (Homo sapiens); conditions: 40 uM
[14] = molecular target: T1, DNA repair protein RAD51 homolog 1; assay: Inhibition of Escherichia coli BL21(DE3) expressing human N-terminal 6-histidine/Avi-tagged RAD51 binding to circular pRS306 virion ssDNA preincubated for 40 mins followed by ssDNA addition measured after 5 mins by agarose gel electrophoresis
[15] = molecular target: T1, DNA repair protein RAD51 homolog 1; assay: Inhibition of RAD51-mediated homologous recombination in human HEK293-DR-GFP cells transfected with pCBASce expressing I-Sce-I after 24 hrs following transfection by 7-aminoactinomycin D staining based flow cytometry
[16] = molecular target: T1, DNA repair protein RAD51 homolog 1; assay: Inhibition of Escherichia coli BL21(DE3) expressing human N-terminal 6-histidine/Avi-tagged RAD51 binding to 5'-Alexa488-oligo-dT45 ssDNA at 5 to 100 uM preincubated for 40 mins followed by substrate addition measured after 40 mins by fluorescence polarization based microplate method; conditions: read-out: Imax
How it was run: as §1, with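 “TCEP. Final: 0.2 µM RAD51, 2.22 nM ssDNA, 30 mM NaCl, 4% DMSO. Fluorescence polarization read at 485/535 nm.” for “TCEP.”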

In the case of Nc1cccc(-c2nc3ccccc3n3cccc23)c1, the IC50 [1] is reported as > 100 µM.
FC(F)(F)Oc1ccc(-c2nc3ccccc3n3cccc23)cc1 was tested, and the IC50 [2] was > 100 µM.
In the case of c1ccc2c(c1)nc(-c1ccncc1)c1cccn12, the IC50 [1] is reported as > 100 µM.
c1ccc2c(-c3nc4ccccc4n4cccc34)cccc2c1 was tested, and the IC50 [2] was > 100 µM.
For COc1ccc2c(c1)nc(-c1ccc(N(C)C)cc1)c1cccn12, the Imax [3] was 67%.
With O=[N+]([O-])c1ccc(-c2nc3ccccc3n3cccc23)cc1 the IC50 [2] was > 100 µM and the IC50 [1] was > 100 µM.
In the case of O=[N+]([O-])c1ccc(-c2nc3cc(O)ccc3n3cccc23)cc1, the IC50 [2] is reported as > 100 µM.
Work on COc1ccc2c(c1)NC(c1ccc(N(C)C)cc1)c1cccn1-2 (racemic) yielded an Imax [3] of 17%.
With Oc1ccc2c(c1)nc(-c1cccnc1)c1cccn12 the Imax [3] was 53%.
CCNc1ccc(-c2nc3ccccc3n3cccc23)cc1 was tested, and the Activity (HEK293 [4]) was “inactive”, the “inhibition (INH)” value [5] was “Not Active” and the Activity (HEK293 [6]) was “Non-toxic”. The Activity (HEK293 [7]) was “Non-toxic”, the Activity (HEK293 [8]) was “Non-toxic” and the Activity [9] was “Not Active”. For the same compound, the inhibition (Saccharomyces cerevisiae [10]) was “inactive”, the inhibition (Saccharomyces cerevisiae [11]) was “inactive” and the inhibition (Escherichia coli) was “inactive”. For the same compound, the Activity (U2OS) was “Active”, the Activity (PC-3) was “Active” and the Activity (MCF7) was “Active”. For the same compound, the Activity [12] was “Not Active” and the Imax [3] was 91%.
Compound COc1ccc2c(c1)NC(c1ccc(N(C)C)cc1)c1cccn1-2 (stereo in doubt; 1) [listing 1 of 2 here] has an Imax [3] of 74% and an inhibition [13] of 83%.
In the case of COc1ccc2c(c1)nc(-c1ccc(O)cc1)c1cccn12, the Imax [3] is reported as 13%.
With COc1ccc2c(c1)nc(-c1cccnc1)c1cccn12 the IC50 [1] was > 100 µM and the Imax [3] was 74%.
Oc1ccc(-c2nc3ccccc3n3cccc23)cc1 was tested, and the IC50 [2] was > 100 µM and the IC50 [1] was > 100 µM.
For CN(C)c1ccc(-c2nc3cc(F)c(F)cc3n3cccc23)cc1, the IC50 [2] was > 100 µM.
O=C1C(Cl)=C(N2CCOCC2)C(=O)N1c1ccc(Cl)c(Cl)c1 was tested, and the Activity [14] was “Dose-dependent effect” and the Activity [12] was “Active”.
For COc1ccc2c(c1)NC(c1ccc(N(C)C)cc1)c1cccn1-2 (stereo in doubt; 1) [listing 2 of 2 here], the IC50 [2] was 21.3 µM, the IC50 [15] was 13.1 µM and the Emax [16] was 33%.
With C1=C(c2nc3ccccc3n3cccc23)CCCC1 the IC50 [2] was > 100 µM.
For c1ccc2c(c1)nc(-c1ccc(N3CCCC3)cc1)c1cccn12, the IC50 [2] was > 100 µM.
For O=[N+]([O-])c1cccc(-c2nc3ccccc3n3cccc23)c1, the IC50 [2] was > 100 µM and the IC50 [1] was > 100 µM.
In the case of c1ccc2c(c1)nc(-c1ccc(N3CCOCC3)cc1)c1cccn12, the IC50 [1] is reported as > 100 µM and the Imax [3] is reported as 68%.
Compound COc1ccc2c(c1)nc(-c1ccc(N)cc1)c1cccn12 has an Imax [3] of 100%.
In the case of COc1ccc2c(c1)nc(-c1ccc([N+](=O)[O-])cc1)c1cccn12, the IC50 [2] is reported as > 100 µM.
With CN(C)c1ccc(-c2nc3cc(F)ccc3n3cccc23)cc1 the IC50 [2] was > 100 µM.
CN(C)c1ccc(-c2nc3cc(O)ccc3n3cccc23)cc1 showed an Imax [3] of 91%.

From ChEMBL document CHEMBL3822453 (J Med Chem, 2016)
